UBC13 polyUb – human UBC13 polyubiquitination inhibition. 330,000 compounds, 0.47% hits. AID 485273. P61088. UBC13 polyubiquitin chain formation, TR-FRET. inhibition, % at 20 µM; in the data active = inhibition above about 45%, passing the limit was not always enough; inconclusive = no clear call, values can overlap the other calls
Target sequence (P61088 whole entry, looked up): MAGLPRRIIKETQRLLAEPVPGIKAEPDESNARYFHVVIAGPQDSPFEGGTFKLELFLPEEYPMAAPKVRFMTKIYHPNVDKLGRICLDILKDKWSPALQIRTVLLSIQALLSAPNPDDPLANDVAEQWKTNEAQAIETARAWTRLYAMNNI
XBP1 UPR activ – adaptive UPR (XBP1) activation; CHO-XBP1 luciferase reporter, IRE1-XBP1 UPR activation, luminescence; percent of tunicamycin response, DMSO as zero; activation, % at 20 µM; 330,000 compounds, 0.33% hits;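 active = versus positive control, 20 µM dose yields 30% or more activation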;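 note: 100% = tunicamycin at 10 µg/mL and 0% = DMSO only wells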
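Material – CHO cell line with stable XBP1 luciferase reporter · Buffer or medium – F12 plus 10% FBS · Compound – single point, 20 µM final compound, 1% DMSO · Schedule – 16-18 h cell attachment at 37 °C, then 6 h compound exposure · Signal – Steady-Glo luminescence read · Benchmarks – high control tunicamycin 10 µg/mL final, low control DMSO vehicle only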
CHOP UPR activ – activators of apoptotic arm of unfolded protein response (CHOP); CHO-CHOP luciferase reporter, UPR activation, luminescence; percent of tunicamycin response over DMSO baseline; activation, % at 10 µM; 330,000 compounds, 0.34% hits; AID 449763;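 active = at 10 µM dose, activation of 40% or more, normalized to positive control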;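 note: 100% = tunicamycin at 10 µg/mL and 0% = DMSO alone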
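Test system: CHO CHOP reporter cells. Input: 500 CHO-CHOP cells per well. Medium: F12 with 10% FBS. Technique: luciferase luminescence. Measure: percent activation relative to tunicamycin control. Dosing: 10 µM compound, 0.5% DMSO. Timing: 16-18 h cell attachment, then 6 h compound exposure, 37 °C.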
Apaf-1 inh – inhibitors of human Apaf-1 apoptosome; O14727; reconstituted apoptosome caspase-3 activity, DEVD-Rh110 fluorescence; inhibition, % at 20 µM; 330,000 compounds, 0.71% hits; active = inhibition of at least 40% at 20 µM;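 note: plate controls were DMSO wells for no effect and DEVD-CHO caspase inhibitor wells for full effect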
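Material: reconstituted apoptosome with Apaf-1, cytochrome c, caspase-9, procaspase-3, dATP. Technique: Rh110 fluorescence intensity. Buffer or medium: pH 7.5 Hepes buffer with CHAPS, BSA, DTT. Times: 30 min plus 50 min, RT.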
Mdm2-MdmX inh – inhibitors of human Mdm2/MdmX interaction; O15151+Q00987; SaOS-2 split-luciferase Mdm2/MdmX complementation, luminescence; inhibition, % at 8 µM; 330,000 compounds, 3% hits; AID 485346;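 active = inhibition of at least 50% at 8 µM in the primary screen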
XBP1 UPR conf – adaptive UPR (XBP1) activation, confirmed. 1,000 compounds, 63% hits. CHO-XBP1 IRE1-XBP1 luciferase reporter, luminescence. shares compounds with XBP1 UPR activ. activation, % at 20 µM;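 active = reporter signal at least 30% of the positive control's activation in two or more of four replicate wells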;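 note: plate controls were DMSO negative control for no effect and tunicamycin 10 µg/mL positive control for full effect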
* marks the source's active call; other numbers are inactive results; ? = inconclusive; · = no result shown. Most compounds without a hit are left out; they make up all but 4.1% or so of the library.

SMILES	UBC13 polyUb	XBP1 UPR activ	CHOP UPR activ	Apaf-1 inh	Mdm2-MdmX inh	XBP1 UPR conf
O=c1cc(N2CCc3ccccc3C2)[nH]c(=O)n1Cc1ccc(F)cc1	-11.7	42.5*	-1.6	13.1	25.4	-0.5
Clc1ccc(-c2ccc(-c3nn4c(-c5ccco5)nnc4s3)o2)cc1	25.7	90.7*	3.0	27.3	10.4	8.4
CCCn1c(SCc2nc3sc(C)c(C)c3c(=O)[nH]2)nc2ccccc2c1=O	2.9	77.7*	-1.7	1.5	47.9	180.5*
CC(C)(C)NC(=O)c1ccc(COc2ccc(Cl)cc2Cl)o1	6.4	5.2	-0.8	19.5	-12.1	·
C=CCn1c(=O)c2ccc(C(=O)NCc3ccccc3)cc2n(Cc2ccc(C)cc2)c1=O	-5.2	43.8*	1.1	0.3	17.6	18.3
Cc1ccc(Cn2c(=O)n(-c3ccccc3)c(=O)c3ccc(C(=O)NCc4ccco4)cc32)cc1	-12.5	34.9*	1.0	10.5	20.4	30.9*
CCS(=O)(=O)CCSc1nc2ccccc2s1	-0.5	0.4	1.3	2.8	-3.6	·
Cn1c(Cl)cnc1C1CC(=O)c2cc(Cl)ccc2O1 (stereo unspecified)	13.0	77.4*	23.4	-0.6	45.4	129.5*
CC(C)(C)c1ccc(C(=O)Nc2ccc(O)c3c(=O)cc(-c4cccc(Cl)c4)oc23)cc1	-30.3	55.2*	21.1	12.9	26.4	52.4*
O=c1nc2ccc(Cl)cn2c2ccc(S(=O)(=O)N3CCOCC3)cc12	6.2	-0.7	1.9	8.8	5.5	·
Cn1cccc1Cc1nnc(SCC(=O)Nc2nc3ccccc3s2)n1CCc1ccccc1	-5.8	30.1*	5.1	17.4	26.6	13.4
COc1cc(NC(=O)c2ccco2)c(C(=O)OCC(=O)c2c[nH]c3ccccc23)cc1OC	-1.6	130.9*	0.4	-3.1	49.7	152.4*
COc1cc(/C=C/C(=O)c2ccccc2O)cc(OC)c1OC	5.2	31.1*	35.5	-0.3	20.9	26.2
Cc1cc2oc(=O)cc(CN3CCCCC3C)c2cc1Cl (stereo unspecified)	4.0	0.1	-0.9	12.1	8.2	·
CCn1nc(C)cc1C(=O)Sc1cccc(Cl)c1	0.8	48.9*	5.4	-11.3	-3.9	5.0
CC(C)CNc1nnnc2c1sc1nc(N3CCOCC3)c3c(c12)CCCC3	-22.3	54.7*	1.5	-9.9	10.4	31.2
O=C(C[n+]1ccccc1)N/N=C/c1ccccc1Cl	3.3	0.5	-0.2	-2.1	17.8	·
O=[N+]([O-])c1ccc(-c2nn(-c3ccccc3)cc2/C=N/n2c(-c3cccs3)n[nH]c2=S)cc1	-14.1	41.5*	13.9	-6.3	22.2	29.1
Brc1cc2c(cc1/C=N/Nc1nc3ccccc3s1)OCO2	-5.9	33.3*	4.4	-0.2	1.6	155.2*
CCOC(=O)c1sc(NC(=O)c2ccccc2)cc1C	0.9	6.5	6.8	3.0	-112.5	·
COc1ccc(CCNC(=O)COC(=O)c2ccccn2)cc1	15.6	-2.0	-0.8	-5.8	4.3	·
COC(=O)C1C(O)=C(C=Nc2cccc3ccccc23)C(=O)CC1(C)C (stereo unspecified)	2.4	120.7*	9.3	20.9	18.4	110.3*
Cc1ccc(S(=O)(=O)Cc2cc(F)c([N+](=O)[O-])cc2[N+](=O)[O-])cc1	-6.3	32.6*	10.0	7.9	2.9	40.7*
O=C(COC(=O)c1ccc([N+](=O)[O-])cc1)Nc1ccccc1C(=O)NC1CC1	-6.2	4.9	0.8	-2.9	23.9	·
O=C(CSc1n[nH]c(-c2ccccc2Br)n1)NCCN1C(=O)CSC1=O	-8.2	1.3	-1.0	-1.5	-4.3	·
O=C1C2CCCN2C(=O)N1CCCCN1CCN(c2cccc(Cl)c2)CC1 (stereo unspecified)	7.2	-0.1	3.2	-11.3	19.6	·
O=C1NC(=S)N/C1=C\C=C\c1ccccc1	-14.1	39.1*	0.5	-19.8	-3.1	5.1
CCCN1CCc2c(sc(NC(=O)c3ccc(S(=O)(=O)N(C)c4ccccc4)cc3)c2C(N)=O)C1	-19.6	40.3*	3.1	9.7	16.5	5.0
